Screening results as filed in PubChem.
ABHD4 inh – ABHD4 inhibitors, primary screen, biochemical, fluorescence polarization, mouse; 370,000 compounds, 0.54% hits; inhibition, % at 8.92 µM; purified mABHD4, FP-Rh probe fluorescence polarization; (Lyso)-N-acylphosphatidylethanolamine lipase (Mus musculus), Q8VD66;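 active = inhibition exceeding the mean over every tested compound plus 3 SD, cut at about 30% in these data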;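 note: 0% = plate median of compound wells and 100% = S159A mutant with DMSO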
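Test system: mouse ABHD4 enzyme, wild type. Reagent: FP-Rh fluorescent activity-based probe, added after compound pre-incubation. Timing: pre-incubation 45 min, probe exposure 60 min, at 25 °C. Technique: FP readout, ex 525 nm / em 598 nm. Benchmarks: high control S159A mutant with DMSO, low control median of compound wells.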
PRMT1 inh – PRMT1 methyltransferase inhibitors, primary screen, biochemical, fluorescence polarization | Protein arginine N-methyltransferase 1 (Homo sapiens), Q99873 | recombinant PRMT1, activity-based probe fluorescence polarization | inhibition, % at 2.79 µM | 370,000 compounds, 1.3% hits | AID 652257, 2013;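 active = inhibition above about 21% made by adding two undisclosed values, limit read from the data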
SIAE primary – human SIAE inhibitors, primary screen, biochemical, fluorescence polarization, FP-Rh probe, 1536-well HTS | Sialate O-acetylesterase (Homo sapiens), Q9HAT2 | SIAE FP-Rh probe binding | inhibition, % at 9.66 µM | 370,000 compounds, 0.69% hits | AID 1053197, 2014;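 active = inhibition above a cutoff: mean of compounds within the control limits plus 3 SD of those, cut at about 17% in these data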;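 note: 0% = plate median of compound wells and 100% = probe without SIAE protein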
Target sequence (Q9HAT2 whole entry, looked up): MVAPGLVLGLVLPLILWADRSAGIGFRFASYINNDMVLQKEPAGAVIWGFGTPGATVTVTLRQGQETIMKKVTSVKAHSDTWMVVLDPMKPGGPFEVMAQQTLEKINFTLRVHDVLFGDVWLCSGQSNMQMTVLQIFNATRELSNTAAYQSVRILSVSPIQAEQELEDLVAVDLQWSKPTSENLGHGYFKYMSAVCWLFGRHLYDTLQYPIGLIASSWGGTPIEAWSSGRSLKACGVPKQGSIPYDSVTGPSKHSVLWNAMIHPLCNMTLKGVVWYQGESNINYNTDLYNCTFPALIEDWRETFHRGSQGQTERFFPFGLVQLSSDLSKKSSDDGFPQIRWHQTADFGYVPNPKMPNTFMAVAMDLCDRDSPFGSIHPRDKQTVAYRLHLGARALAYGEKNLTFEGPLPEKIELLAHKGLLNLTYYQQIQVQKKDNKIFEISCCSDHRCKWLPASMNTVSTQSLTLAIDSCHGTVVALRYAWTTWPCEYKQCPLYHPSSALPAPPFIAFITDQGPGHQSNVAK
HTRA1 inhibitor – HTRA1 serine protease inhibitors, primary screen, biochemical, fluorescence polarization, HTS; Q92743; recombinant HTRA1, FP-rhodamine activity-based probe; inhibition, % at 5.96 µM; 340,000 compounds, 0.5% hits; in the data active = inhibition above about 36%;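 note: 0% = enzyme with DMSO and 100% = wells lacking enzyme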
TCR CD3 inh – inhibitors of human TCR-CD3 interaction, primary screen, biochemical, fluorescence, TAMRA-labeled TCR probe. inhibition, % at 9.4 µM. 360,000 compounds, 0.37% hits. AID 651800, 2012;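 note: recombinant mutant TCR 2C K166C tagged with TAMRA read by polarization; 0% = receptor in buffer alone and 100% = receptor with positive control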
HTRA1 conf – HTRA1 protease inhibitors, retest, confirmation, biochemical, fluorescence polarization; 1,600 compounds, 66% hits; AID 540248, 2011; recombinant HTRA1, FP-rhodamine activity-based probe; inhibition, % at 5.96 µM; shares compounds with HTRA1 inhibitor;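 active = mean inhibition over three repeats above a set limit taken from the earlier primary screen, cut at about 37% in these data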;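 note: 0% = HTRA1 with DMSO and 100% = wells lacking HTRA1; inhibitors block probe binding so polarization drops and inhibition rises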
BSA TAMRA ctr – compounds interfering with TAMRA-BSA probe, counter-screen for TCR-CD3 interaction inhibitor project, biochemical, fluorescence, TAMRA-labeled BSA; shares compounds with TCR CD3 inh; TAMRA-labeled BSA probe fluorescence counterscreen; inhibition, % at 9.4 µM; 1,200 compounds, 10% hits; in the data active = inhibition above about 23%;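 note: 0% = buffer low control and 100% = reference high control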
TCR-CD3 conf – TCR-CD3 interaction inhibitors, retest, confirmation, biochemical, fluorescence, TAMRA-labeled TCR probe; shares compounds with TCR CD3 inh; TAMRA-labeled TCR probe fluorescence binding assay; inhibition, % at 9.4 µM; 1,200 compounds, 48% hits
ABHD4 confirm – ABHD4 inhibitors, retest, confirmation, biochemical, fluorescence polarization, mouse; inhibition, % at 8.92 µM; purified mABHD4, FP-Rh probe fluorescence polarization; AID 720658, 2013; shares compounds with ABHD4 inh; 1,800 compounds, 55% hits;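 active = mean inhibition across replicates above the hit cutoff set in the primary screen, cut at about 30% in these data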;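 note: 0% = wild-type ABHD4 with DMSO and 100% = catalytically dead S159A mutant with DMSO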
* marks the source's active call; other numbers are inactive results; nt = no result given. Compounds with a hit are over-represented: about 2.6% of the library has one in this group of screens. Cut-off read from the data, not from the text of the source, unless noted: active = inhibition above about 19%; inactive = the rest.

SMILES	ABHD4 inh	PRMT1 inh	SIAE primary	HTRA1 inhibitor	TCR CD3 inh	HTRA1 conf	ABHD4 confirm	others
CCN(CC)c1ccc(N=Cc2c(O)n(-c3ccccc3)c(=O)[nH]c2=O)cc1	67*	25*	9	40*	6	18	9
COc1ccccc1CCNCc1cc2c(cc1[N+](=O)[O-])OCO2	14	-2	7	42*	4	10	nt
c1ccc(CCN2CCC3CCNC3C2)cc1 (configuration not stated)	-6	-4	2	nt	3	nt	nt
CN(C)[C@@H]1C(=O)C(C(N)=O)=C(O)[C@@]2(O)C(=O)C3=C(O)c4c(O)cccc4[C@@](C)(O)C3[C@H](O)C12 (some centres not stated)	68*	36*	17	43*	27*	11	22	BSA TAMRA ctr=-2;TCR-CD3 conf=11
CN1C(=O)/C(=C/c2cccn2-c2ccc3ccccc3c2)C(=O)NC1=S	65*	44*	11	60*	-6	12	3
CCCN1CCc2cc(O)cc3c2[C@H]1Cc1ccc(O)c(O)c1-3	69*	77*	14	62*	3	48*	30*
Cc1nc2ccccc2c(=O)n1/N=C/c1cc(Br)cc(Br)c1O	9	0	2	36*	46*	95*	nt	BSA TAMRA ctr=-12;TCR-CD3 conf=47*
COc1ccc(OC(=O)N(C)C[C@@H]2OCc3ccccc3-c3c(n(C)c4ccccc34)C(=O)N([C@H](C)CO)C[C@@H]2C)cc1	-1	4	-9	-8	5	nt	nt
C=CCn1c(O)c(C=Nc2ccc(N(CC)CC)cc2)c(=O)[nH]c1=O	57*	22*	14	36*	16	3	3
COC(=O)C1=C(c2ccc(F)cc2F)C[C@@H]2CC[C@H]1N2C(=O)N1CCC(O)CC1	6	-2	-3	0	1	nt	nt
CN(C)C1C(=O)C(C(N)=O)=C(O)C2(O)C(=O)C3=C(O)c4c(O)cccc4C(C)(O)C3CC12 (configuration not stated)	nt	nt	nt	9	nt	nt	nt
Oc1ccc(/C=N/NP(=S)(c2ccccc2)c2ccccc2)cc1O	24	1	-9	58*	-2	62*	nt
CCOc1ccccc1-n1c(O)c(C=Nc2ccc(N(CC)CC)cc2)c(=O)[nH]c1=O	67*	17	11	58*	24*	4	13	BSA TAMRA ctr=2;TCR-CD3 conf=1
COc1ccc(-n2nnnc2C(CCSC)N2CCC(n3c(=O)[nH]c4ccccc43)CC2)cc1 (configuration not stated)	-2	2	0	nt	2	nt	nt
Cc1ccc(CN2CCSc3ccc(C(=O)N4CCC5(CC4)OCCO5)cc32)cc1	2	1	3	2	-3	nt	nt
CC(C)(C)OC(=O)NCCCCC(N)[P+](=O)O (configuration not stated)	4	6	0	nt	nt	nt	nt
CN(C)[C@@H]1C(=O)C(C(N)=O)=C(O)[C@@]2(O)C(=O)C3=C(O)c4c(O)cccc4[C@@](C)(O)[C@H]3[C@H](O)[C@@H]12	63*	61*	10	51*	45*	23	nt	BSA TAMRA ctr=6;TCR-CD3 conf=27*
Nc1ccccc1C(=O)OCC(=O)N1CCc2ccccc21	2	1	7	-9	-4	nt	nt
O=c1[nH]c2cc(Cl)ccc2n1C1CCN(Cc2ccc(-c3nc4ccccc4nc3-c3ccccc3)cc2)CC1	-3	-1	-10	nt	12	nt	nt
Cc1[nH]c2ccccc2c1C(=O)C(=O)N1CC2CC(C1)c1cccc(=O)n1C2 (configuration not stated)	1	0	5	4	5	nt	nt
